ChEMBL document CHEMBL1132449, “Pyrroloquinoxaline derivatives as high-affinity and selective 5-HT(3) receptor agonists: synthesis, further structure-activity relationships, and biological studies” (J Med Chem, 1999)

Columns and labels:
[1] = target: T1, Serotonin 3 (5-HT3) receptor (Rattus norvegicus, UniProt P35563+Q9JJ16); test: Binding affinity against 5-hydroxytryptamine 3 (5-HT3) receptor from rat cortical homogenate using [3H]zacopride as radioligand
T1 sequence (P35563 whole entry): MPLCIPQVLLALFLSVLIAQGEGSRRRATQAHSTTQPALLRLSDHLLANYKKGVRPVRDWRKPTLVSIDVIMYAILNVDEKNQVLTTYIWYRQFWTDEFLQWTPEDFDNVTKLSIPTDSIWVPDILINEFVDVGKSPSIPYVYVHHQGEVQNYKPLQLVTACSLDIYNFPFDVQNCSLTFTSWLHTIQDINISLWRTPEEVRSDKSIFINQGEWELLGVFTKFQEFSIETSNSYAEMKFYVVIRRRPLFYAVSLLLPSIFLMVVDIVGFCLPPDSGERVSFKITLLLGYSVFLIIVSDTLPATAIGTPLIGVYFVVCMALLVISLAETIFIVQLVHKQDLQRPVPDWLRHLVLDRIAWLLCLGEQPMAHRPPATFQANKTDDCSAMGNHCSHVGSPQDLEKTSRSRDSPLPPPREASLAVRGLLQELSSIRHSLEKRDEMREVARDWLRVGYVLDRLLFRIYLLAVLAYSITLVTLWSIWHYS
T1 sequence (Q9JJ16 whole entry): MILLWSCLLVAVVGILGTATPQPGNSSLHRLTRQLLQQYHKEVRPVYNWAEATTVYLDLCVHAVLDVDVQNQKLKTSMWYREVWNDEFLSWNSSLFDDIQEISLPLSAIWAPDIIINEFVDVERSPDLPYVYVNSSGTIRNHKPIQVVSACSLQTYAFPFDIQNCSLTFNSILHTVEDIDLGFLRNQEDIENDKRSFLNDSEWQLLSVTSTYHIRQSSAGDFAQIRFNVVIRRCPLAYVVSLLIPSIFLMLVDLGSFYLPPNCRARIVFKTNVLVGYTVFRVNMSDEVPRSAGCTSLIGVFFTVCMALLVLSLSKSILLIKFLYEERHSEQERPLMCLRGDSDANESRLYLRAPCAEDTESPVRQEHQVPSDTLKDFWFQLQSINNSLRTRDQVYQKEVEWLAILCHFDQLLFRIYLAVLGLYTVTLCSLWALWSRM
How it was run: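 Male rat cortices, stored at -80 °C, were homogenized in ice-cold 25 mM Tris HCl pH 7.4 and spun at 50000g. Membranes were preincubated 10 min at 37 °C, washed, and resuspended with 10 µM pargyline (10 mg tissue/sample). They were incubated with 0.4 nM (final) [3H]zacopride for 30 min at 25 °C, filtered through PEI-treated GF/B and counted. IC50 came from dose-inhibition curves, mean ± SEM of three determinations.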

[2] = target: T2, 5-hydroxytryptamine receptor 1A (Rattus norvegicus, UniProt P19327); test: The compound was tested for the binding affinity against 5-hydroxytryptamine 1A receptor using [3H]8-OH-DPAT as radioligand.
T2 sequence (P19327 whole entry): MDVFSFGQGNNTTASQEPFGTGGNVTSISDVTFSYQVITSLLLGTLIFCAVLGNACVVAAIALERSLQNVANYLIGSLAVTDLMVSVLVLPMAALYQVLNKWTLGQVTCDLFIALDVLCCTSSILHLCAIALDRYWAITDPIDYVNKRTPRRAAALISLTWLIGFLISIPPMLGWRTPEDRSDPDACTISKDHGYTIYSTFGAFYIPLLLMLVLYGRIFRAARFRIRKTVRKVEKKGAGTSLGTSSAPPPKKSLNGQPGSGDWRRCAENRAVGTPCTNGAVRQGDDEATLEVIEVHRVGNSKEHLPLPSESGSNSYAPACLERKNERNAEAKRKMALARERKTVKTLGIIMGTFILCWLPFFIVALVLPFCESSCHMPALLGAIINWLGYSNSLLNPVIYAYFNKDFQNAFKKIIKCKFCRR

[3] = target: T3, 5-hydroxytryptamine receptor 1B (Rattus norvegicus, UniProt P28564); test: The compound was tested for the binding affinity against 5-hydroxytryptamine 1B receptor using [3H]5-HT as radioligand
T3 sequence (P28564 whole entry): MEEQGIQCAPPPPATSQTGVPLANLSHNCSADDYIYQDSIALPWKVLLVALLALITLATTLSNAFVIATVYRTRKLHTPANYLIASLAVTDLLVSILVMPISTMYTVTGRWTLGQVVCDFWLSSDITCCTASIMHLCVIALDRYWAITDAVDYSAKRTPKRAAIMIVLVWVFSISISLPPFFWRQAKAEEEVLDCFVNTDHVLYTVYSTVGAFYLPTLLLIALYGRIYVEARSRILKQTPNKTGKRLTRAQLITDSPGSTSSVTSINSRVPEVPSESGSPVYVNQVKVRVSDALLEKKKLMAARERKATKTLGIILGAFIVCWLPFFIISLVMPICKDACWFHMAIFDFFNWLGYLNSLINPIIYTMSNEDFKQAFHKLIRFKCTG

[4] = target: T4, 5-hydroxytryptamine receptor 2A (Rattus norvegicus, UniProt P14842); test: The compound was tested for the binding affinity against 5-hydroxytryptamine 2A receptor using [3H]ketanserin as radioligand
T4 sequence (P14842 whole entry): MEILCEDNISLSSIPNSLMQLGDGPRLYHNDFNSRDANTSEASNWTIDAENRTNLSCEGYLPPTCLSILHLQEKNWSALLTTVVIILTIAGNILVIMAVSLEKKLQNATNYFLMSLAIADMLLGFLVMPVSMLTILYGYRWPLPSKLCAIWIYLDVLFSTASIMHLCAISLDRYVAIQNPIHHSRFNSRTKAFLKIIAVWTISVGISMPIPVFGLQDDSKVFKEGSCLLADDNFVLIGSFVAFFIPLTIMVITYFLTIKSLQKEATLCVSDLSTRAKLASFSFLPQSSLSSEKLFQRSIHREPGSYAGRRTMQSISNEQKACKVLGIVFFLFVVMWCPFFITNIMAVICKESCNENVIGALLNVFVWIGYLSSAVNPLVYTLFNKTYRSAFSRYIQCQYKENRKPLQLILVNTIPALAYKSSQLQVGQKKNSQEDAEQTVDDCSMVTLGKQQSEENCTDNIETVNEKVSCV

[5] = target: T5, 5-hydroxytryptamine receptor 2C (Rattus norvegicus, UniProt P08909); test: The compound was tested for the binding affinity against 5-hydroxytryptamine 2C receptor using [3H]mesulergine as radioligand
T5 sequence (P08909 whole entry): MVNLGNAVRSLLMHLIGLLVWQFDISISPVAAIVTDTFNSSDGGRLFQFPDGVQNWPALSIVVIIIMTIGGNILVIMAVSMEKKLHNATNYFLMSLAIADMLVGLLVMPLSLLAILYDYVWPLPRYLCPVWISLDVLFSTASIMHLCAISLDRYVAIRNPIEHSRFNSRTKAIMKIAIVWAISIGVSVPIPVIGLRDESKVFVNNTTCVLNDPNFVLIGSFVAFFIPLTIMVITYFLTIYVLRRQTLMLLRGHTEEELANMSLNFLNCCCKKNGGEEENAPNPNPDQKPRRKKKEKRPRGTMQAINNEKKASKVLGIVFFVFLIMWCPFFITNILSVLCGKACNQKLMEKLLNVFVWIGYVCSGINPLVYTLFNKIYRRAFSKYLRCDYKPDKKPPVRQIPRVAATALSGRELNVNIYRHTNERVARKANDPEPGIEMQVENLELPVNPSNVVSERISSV

[6] = target: T1, Serotonin 3 (5-HT3) receptor; test: The compound was tested for the binding affinity against 5-hydroxytryptamine 3 receptor using [3H]zacopride as radioligand; format: protein-complex assay
[7] = target: T6, 5-hydroxytryptamine receptor 4 (Cavia porcellus, UniProt O70528); test: The compound was tested for the binding affinity against 5-hydroxytryptamine 4 receptor using [3H]GR-113808 as radioligand
T6 sequence (O70528 whole entry): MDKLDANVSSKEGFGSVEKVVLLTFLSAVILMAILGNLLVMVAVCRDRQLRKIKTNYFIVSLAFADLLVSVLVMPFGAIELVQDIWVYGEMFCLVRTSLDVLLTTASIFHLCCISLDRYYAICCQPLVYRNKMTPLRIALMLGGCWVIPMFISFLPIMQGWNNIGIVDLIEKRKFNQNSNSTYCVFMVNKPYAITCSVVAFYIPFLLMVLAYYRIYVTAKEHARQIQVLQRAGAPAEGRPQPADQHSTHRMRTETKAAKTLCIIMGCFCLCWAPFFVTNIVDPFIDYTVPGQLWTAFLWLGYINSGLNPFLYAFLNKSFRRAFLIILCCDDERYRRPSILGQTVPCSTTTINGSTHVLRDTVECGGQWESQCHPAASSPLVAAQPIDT
How it was run: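 Male guinea pig striatal membranes, washed and preincubated at 37 °C, were incubated with 0.1 nM (final) [3H]GR113808 for 30 min at 37 °C.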

[8] = The compound was tested for brain to plasma partition in rat; format: ADME, organism-based; conditions: brain and plasma, read-out: AUC ratio
How it was run: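 Male CD-COBS rats (175-200 g) received hydrochloride salts in saline i.v. at 5 mg/kg and were killed 60, 120 and 180 min after dosing. Plasma and brain levels were measured by HPLC-UV (254 nm) after liquid-liquid or solid-phase extraction with an internal standard. The ratio is brain-to-plasma AUC_t, 2-3 rats per point.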

[9] = target: Serotonin 3 (5-HT3) receptor; test: Effective concentration against 5-Hydroxytryptamine 3 receptor by measuring [14C]guanidinium uptake on NG108-15 cells.; format: functional, cell-based
NG108-15 [10] = test: The compound was tested for efficacy against 5-Hydroxytryptamine 3 receptor by measuring [14C]guanidinium uptake on NG108-15 cells; PA=Partial agonist; format: functional, cell-based; conditions: filed as partial agonist
How it was run: (§1)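 NG108-15 cells, grown 2 days, were washed in HEPES saline pH 7.4. They were exposed 10 min at 37 °C to buffer (135 mM NaCl, 10 mM guanidinium) with […] [14C]guanidinium, 1 mM 5-HT, […] and/or 8 drug concentrations. Cells were washed in ice-cold choline buffer, dissolved in NaOH and counted by scintillation. Assays run in triplicate.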

[11] = target: T1, Serotonin 3 (5-HT3) receptor; test: The compound was tested for binding affinity against 5-hydroxytryptamine 3 receptor from NG108-15 cells using [3H]zacopride as radioligand; format: cell-based
How it was run: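 NG108-15 cells were grown in DMEM with 10% inactivated FCS plus HAT at 37 °C, 10% CO2, harvested by shaking and pelleted. About 420 000 cells/sample in 50 mM Tris HCl pH 7.5 with 25 mM NaCl were incubated with 0.4 nM (final) [3H]zacopride for 60 min at 25 °C, then filtered and counted. IC50 is mean ± SEM of three determinations.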

NG108-15 [12] = test: The compound was tested for efficacy against 5-Hydroxytryptamine 3 receptor by measuring [14C]guanidinium uptake on NG108-15 cells.; A = Agonist; format: functional, cell-based; conditions: filed as agonist; how it was run: as §1
[13] = target: T4, 5-hydroxytryptamine receptor 2A; test: The compound was tested for the binding affinity against 5-hydroxytryptamine 2A receptor using [3H]ketanserin as radioligand.
[14] = target: T5, 5-hydroxytryptamine receptor 2C; test: The compound was tested for the binding affinity against 5-hydroxytryptamine 2C receptor using [3H]Mesulergine as radioligand.
[15] = target: T1, Serotonin 3 (5-HT3) receptor; test: The compound was tested for the binding affinity against 5-hydroxytryptamine 3 receptor using [3H]zacopride as radioligand.; format: protein-complex assay
[16] = target: T3, 5-hydroxytryptamine receptor 1B; test: The compound was tested for the binding affinity against 5-hydroxytryptamine 1B receptor using [3H]5-HT as radioligand.
[17] = target: T6, 5-hydroxytryptamine receptor 4; test: The compound was tested for the binding affinity against 5-hydroxytryptamine 4 receptor using [3H]GR-113808 as radioligand.

Compound	IC50 [1] [nM]	EC50 [9] [nM]	further results
Cc1cc2nc(N3CCNCC3)c3cccn3c2cc1C	113		
Cc1cc2nc(N3CCN(C)CC3)c3cccn3c2cc1C	30		
c1ccc(CN2CCN(c3nc4ncccc4n4cccc34)CC2)cc1	2.2	4.2	Ki [2]: > 10000 nM; Ki [3]: > 10000 nM; Ki [4]: 794 nM; Ki [5]: > 10000 nM; Ki [6]: 2 nM; Ki [7]: > 10000 nM; Kp [8]: 2.1; Efficacy (NG108-15 [10]): Partial agonist
Cc1cc2nc(N3CCN(Cc4ccccc4)CC3)c3cccn3c2cc1C	44		
CN1CCN(c2nc3cccnc3n3cccc23)CC1	1		IC50 [11]: 5.4 nM
CN1CCN(c2nc3cc(F)ccc3n3cccc23)CC1		3	Efficacy (NG108-15 [12]): Agonist
Cc1cccc2nc(N3CCN(Cc4ccc(Br)s4)CC3)c3cccn3c12	104		
CN1CCN(c2nc3cc(C#N)ccc3n3cccc23)CC1	104		
CN1CCN(c2nc3cc(Cl)c(Cl)cc3n3cccc23)CC1	97		
c1ccc2nc(N3CCNCC3)ccc2c1 [QUIPAZINE]	3.8		Ki [13]: 794 nM; Ki [14]: 316 nM; Ki [15]: 6.31 nM; Efficacy (NG108-15 [10]): Partial agonist
OCCN1CCN(c2nc3cccc(F)c3n3cccc23)CC1	8.2	54	Ki [2]: 501 nM; Ki [16]: 1580 nM; Ki [13]: 501 nM; Ki [14]: 2000 nM; Ki [6]: 7.94 nM; Ki [17]: > 10000 nM; Kp [8]: 20.3; Efficacy (NG108-15 [10]): Partial agonist
N#CCN1CCN(c2nc3cccc(F)c3n3cccc23)CC1	3800		Kp [8]: 0.1
CN1[C@@H]2CC[C@H]1C[C@@H](OC(=O)c1cc(Cl)cc(Cl)c1)C2 [BEMESETRON]	97		
c1csc(CN2CCN(c3nc4ccccc4n4cccc34)CC2)c1	22		
OCCN1CCN(c2nc3cc(F)ccc3n3cccc23)CC1	2.6	2.4	Efficacy (NG108-15 [12]): Agonist
O=C(O)CN1CCN(c2nc3cccc(F)c3n3cccc23)CC1	920		
Cc1cccc2nc(N3CCN(Cc4ccccc4)CC3)c3cccn3c12	8.8	12	Efficacy (NG108-15 [12]): Agonist
CN1CCN(c2nc3ccccc3c3ccnn23)CC1	1.6	2.7	Efficacy (NG108-15 [12]): Agonist
CN1CCN(c2nc3cc(OCc4ccccc4)ccc3n3cccc23)CC1	225		
Fc1ccc2c(c1)nc(N1CCN(Cc3ccccc3)CC1)c1cccn12	13	4.2	Efficacy (NG108-15 [10]): Partial agonist

Compound	IC50 [1] [nM]	EC50 [9] [nM]	further results
Cc1ccc2c(c1)nc(N1CCNCC1)c1cccn12	16.4		
c1ccc(CN2CCN(c3nc4cccnc4n4cccc34)CC2)cc1	2.3	32	Efficacy (NG108-15 [10]): Partial agonist
CN1CCN(C2=NC=CN3CCN=C23)CC1	3650		
Clc1cc2nc(N3CCN(Cc4ccccc4)CC3)c3cccn3c2cc1Cl	118		
Cc1ccc2c(c1)nc(N1CCN(Cc3ccccc3)CC1)c1cccn12	24		
Fc1ccc2c(c1)nc(N1CCN(Cc3ccco3)CC1)c1cccn12	11	6.6	Efficacy (NG108-15 [10]): Partial agonist
OCCN1CCN(c2nc3cccnc3n3ccnc23)CC1	38		
CN1CCN(c2nc3cc(O)ccc3n3cccc23)CC1	0.67	1.6	Efficacy (NG108-15 [12]): Agonist
CN1CCN(c2nc3cccnc3n3ccnc23)CC1	6.6		
Cc1[nH]c2ccc(O)cc2c1CCN			Ki [15]: 200 nM
Fc1ccc2c(c1)nc(N1CCN(Cc3ccc(Br)o3)CC1)c1cccn12	148		
c1cnc2nc(N3CCNCC3)c3cccn3c2c1	3.1		
Fc1cccc2nc(N3CCN(Cc4ccc5ccccc5c4)CC3)c3cccn3c12	780		Kp [8]: 2.8
CN1CCN(c2nccn3cccc23)CC1	1930		
Fc1cccc2nc(N3CCN(CC4N=NN=N4)CC3)c3cccn3c12	690		
Fc1ccc2c(c1)nc(N1CCN(Cc3cccs3)CC1)c1cccn12	12		
CN1CCN(c2nc3ccccc3n3ccnc23)CC1	3.8	15	Efficacy (NG108-15 [12]): Agonist
c1csc(CN2CCN(c3nc4cccnc4n4cccc34)CC2)c1	3.6		Ki [2]: > 10000 nM; Ki [16]: 3980 nM; Ki [13]: 1580 nM; Ki [14]: > 10000 nM; IC50 [11]: 6.4 nM; Ki [15]: 3.16 nM; Ki [17]: > 10000 nM
CN1CCN(c2nc3cc(F)ccc3n3ccnc23)CC1	5.2	7.2	Efficacy (NG108-15 [12]): Agonist
Fc1cccc2nc(N3CCN(Cc4cccs4)CC3)c3cccn3c12	60		
